# Measurements gathered from unrelated publications.
# Compare with care: the assays were run in different laboratories.
# Cell line: 786-0
# Observed: cell growth or viability
SMILES,test,conditions,endpoint,value
COc1ccc(-c2ccc(-c3ccc(C(=N)N)nc3)s2)cc1Cl,,,GI50,2000 nM
COc1cccc(Oc2ccccc2NC(=O)CNC(=O)c2cccc3ccccc23)c1,SRB,48 h,GI50,490 nM
COc1cc(-c2ccc(-c3ccc(C(=N)N)nc3)s2)cc(OC)c1OC,,,GI50,2120 nM
CC(C)c1c(Sc2ccc(C(=O)N[C@@H](CCC(=O)O)C(=O)O)cc2)[nH]c2nc(N)nc(N)c12,,,GI50,5580 nM
COc1ccc(C(=O)/C=C/c2cc3c(cc2Br)OCO3)cc1S(N)(=O)=O,SRB,10 µM,inhibition,140%
Cc1cc(C)n(C(=S)[S][Au][PH](CCCCCC[PH]([Au][S]C(=S)n2nc(C)cc2C)(c2ccccc2)c2ccccc2)(c2ccccc2)c2ccccc2)n1,,,GI50,3100 nM
CC(=O)O[C@H]1C(=O)[C@@]2(C)[C@H]([C@H](OC(=O)c3ccccc3)[C@]3(O)C[C@H](OC(=O)[C@H](O)[C@@H](NC(=O)c4ccccc4)c4ccccc4)C(C)=C1C3(C)C)[C@]1(OC(C)=O)CO[C@@H]1C[C@@H]2O,,110 h,IC50,5 nM
CC1=CC(=O)C(C(C)C)=CC1=O,CCK-8,48 h,IC50,43000 nM
COc1ccc(C(=O)/C=C/c2ccccc2Br)cc1S(N)(=O)=O,SRB,48 h,GI50,1800 nM
CCCc1c(Sc2ccc(C(=O)N[C@@H](CCC(=O)O)C(=O)O)cc2)[nH]c2nc(N)nc(N)c12,,,GI50,≤ 10 nM
S=C([S][Au-][P+](CCCCCC[P+]([Au-][S]C(=S)n1cccn1)(c1ccccc1)c1ccccc1)(c1ccccc1)c1ccccc1)n1cccn1,,,GI50,9800 nM
